# From PubChem
# CXCR6 block: CXCR6 receptor inhibitors, primary screen, cell-based, beta-arrestin, luminescence, CHO-K1 PathHunter, 1536-well | C-X-C chemokine receptor type 6 (Homo sapiens), O00574 | inhibition, % at 20 µM | 360,000 tested, 0.36% active | AID 602244, 2012; in the data active means inhibition above about 34%, passing the limit was not always enough;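 further: antagonist mode with CXCL16 agonist at 10 nM final; 0% = 10 nM CXCL16 with DMSO and 100% = unstimulated wells without agonist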
# APJ ag: agonists of human apelin receptor APJ, primary screen, CHO-K1 cells, PathHunter beta-arrestin, luminescence | 0% DMSO wells, 100% apelin | activation, % at 20 µM | 330,000 tested, 0.11% active;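 active means activation more than six SD over the plate average, tested at 20 µM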;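 further: 0% = DMSO alone and 100% = apelin-13 at 10 nM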
#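 Assay system: CHO-K1 cells stably expressing ProLink-tagged human APJ and arrestin–beta-gal acceptor. Compound dosing: 20 µM single point, 1% DMSO. Times: 16-18 h seeding, 90 min dark compound exposure, 60 min detection. Detection: beta-gal luminescence. Evaluation: APJ–arrestin association signal. Controls: negative DMSO alone, positive Apelin-13 at 10 nM.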
# PKA-R2B activ: activators of PKA-R2B holoenzyme, primary screen, biochemical, fluorescence polarization, Cy5-IP20, human; PKA-R2B holoenzyme dissociation; R2B truncated from residue 108, S112A mutant; 0% DMSO only, 100% 113 µM cGMP; AID 504700, 2011; cAMP-dependent protein kinase catalytic subunit beta (Homo sapiens) + cAMP-dependent …; 340,000 tested, 0.079% active; activation, % at 11.4 µM;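 active means activation above a cutoff set at the mean over all compounds plus 3 SD, cut at about 18% in these data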;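 further: higher means more holoenzyme dissociation and a rise in polarization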
# Target sequence (P31323 whole entry, looked up, other chains not shown, the tested form may be a part): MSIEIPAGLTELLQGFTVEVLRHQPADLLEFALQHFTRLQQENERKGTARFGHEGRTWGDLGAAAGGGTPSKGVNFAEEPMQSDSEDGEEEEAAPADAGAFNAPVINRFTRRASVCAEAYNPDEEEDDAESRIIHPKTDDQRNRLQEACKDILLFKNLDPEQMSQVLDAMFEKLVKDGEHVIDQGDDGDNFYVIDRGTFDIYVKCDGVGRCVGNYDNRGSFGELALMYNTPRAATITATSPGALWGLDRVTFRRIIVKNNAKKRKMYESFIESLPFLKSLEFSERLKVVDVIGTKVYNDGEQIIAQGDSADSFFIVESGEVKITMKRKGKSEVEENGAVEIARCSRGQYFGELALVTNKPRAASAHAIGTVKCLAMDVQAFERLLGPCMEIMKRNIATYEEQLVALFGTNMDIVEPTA
# CCR6 antagonist: CCR6 receptor antagonists, primary screen, cell-based, CHO-K1, luminescence, beta-arrestin, uHTS; C-C chemokine receptor type 6 (Homo sapiens), P51684; CHO-K1 CCR6 PathHunter beta-arrestin, CCL20-stimulated; inhibition, % at 20 µM; 340,000 tested, 0.49% active; AID 493098, 2011;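 active means compounds whose inhibition of the agonist-driven luminescence signal at 20 µM reaches about 50%, limit read from the data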;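 further: cells stimulated with CCL20 at 14 nM final; plate controls were DMSO with CCL20 for no effect and DMSO without agonist for full effect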
# APJ antag: antagonists of human apelin receptor APJ, primary screen, CHO-K1 cells, beta-arrestin complementation, luminescence; P35414; inhibition, % at 20 µM; 330,000 tested, 0.32% active; AID 2521, 2010;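 active means inhibition above about 40% at 20 µM, limit read from the data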;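 further: cells challenged with 10 nM apelin-13 agonist together with compound; plate controls were apelin-13 plus DMSO wells for no effect and DMSO wells lacking apelin-13 for full effect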
# PKA-R1A act: activators of PKA-R1A holoenzyme, primary screen, biochemical, fluorescence polarization, Cy5-IP20, bovine R1A, mouse PKAc. activation, % at 11.4 µM. AID 504707, 2011. 340,000 tested, 0.083% active. PKA-R1A dissociation; scaled: DMSO 0%, 113 µM cGMP 100%. cAMP-dependent protein kinase type I-alpha regulatory subunit (Bos taurus) + …;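 active means percent activation above the mean of all tested compounds plus 3 SD, cut at about 19% in these data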;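 further: higher means more PKAc released from R1A so a rise in polarization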
# APJ antag confirm: APJ antagonists blocking beta-arrestin recruitment, confirmation, cell-based, luminescence, single concentration, uHTS hits; shares compounds with APJ antag; antagonist mode; inhibition, % at 20 µM; 950 tested, 66% active; in the data active means inhibition above about 50%
# Active calls of the source: *; x = no result given. Sampled rows, rich in hits. Any-hit rate of the full collection: about 0.88%.
SMILES,CXCR6 block,APJ ag,PKA-R2B activ,CCR6 antagonist,APJ antag,PKA-R1A act,APJ antag confirm
O=C(Nc1ncccn1)c1cc([N+](=O)[O-])cc([N+](=O)[O-])c1,-16,3,-1,2,-26,2,x
CCc1ccc(S(=O)(=O)/N=C2\C=C(Nc3cccc(C(=O)O)c3)C(=O)c3ccccc32)cc1,18,-2,-3,45,1,-18,x
CC(=O)OCCCNc1cc(Sc2ccc(C)cc2)c2nonc2c1[N+](=O)[O-],71*,-8,-11,70*,71*,5,103*
CC(CC(=O)NCCc1ccc(F)cc1)c1ccccc1 (stereo not given),-17,-4,-7,12,-14,0,x
O=C1OCCN1C(=O)[C@H]1[C@H](c2ccc(F)cc2)C(c2ccc(F)cc2)=NN1c1ccc(Br)cc1,6,3,-16,-6,-24,1,x
O=C(CCCC(=O)Nc1cccc(Br)c1)N/N=C/c1cc([N+](=O)[O-])ccc1O,38,-20,0,43,49*,2,71*
CCOC(=O)c1c(/N=C/c2ccc(O)cc2O)sc2c1CCC2,x,1,x,x,3,x,x
COC(=O)c1cc(N=Nc2sc(N)nc2C)cc(C(=O)OC)c1,8,-4,-10,28,45*,-9,27
COc1cccc2cc(C(C)N(CCCN3CCOCC3)C(=S)Nc3cccc(C)c3)oc12 (stereo not given),7,-3,-7,9,77*,-17,-6
CC1CCCCN1S(=O)(=O)c1ccc(C(=O)N(CCCN(C)C)c2nc3ccc(Br)cc3s2)cc1 (stereo not given),-11,18,5,16,48*,-7,37
O=C(COC(=O)c1cccnc1)c1ccc(Cl)c(Cl)c1,37,-14,-4,81*,85*,6,78*
CC(C)[C@H](NC(=O)c1ccccc1Cl)C(=O)Nc1nc(-c2ccccn2)cs1,13,-2,-5,16,7,-2,x
CCCCC[C@H](C)N1C[C@@H](COCc2ccccc2)Oc2cc(N3CC[C@H](O)C3)ccc2S1(=O)=O,16,x,x,x,x,x,x
CC(C(=O)OCC(=O)c1cccc([N+](=O)[O-])c1)N1C(=O)C2C3C=CC(C3)C2C1=O (stereo not given),17,-12,-7,51*,48*,7,62*
CCN(CC)S(=O)(=O)c1ccc2oc(SCC(=O)Nc3cc(C)on3)nc2c1,12,-10,-1,x,43*,0,53*
FC(F)(F)c1cccc(Sc2nc(-c3ccccc3)nnc2C(F)(F)F)c1,46*,-5,10,46,43*,3,91*
Cc1ccnc2nc(C(=O)Nc3cc(Cl)ccc3N3CCOCC3)nn12,0,-6,1,8,57*,-1,21
O=C1N/C(=N\S(=O)(=O)Cc2ccccc2)S/C1=C/c1cc([N+](=O)[O-])ccc1O,13,-4,-5,31,41*,-21,55*
Cn1nnc(NC(=S)NC(=O)c2cccc3ccccc23)n1,36,-10,2,35,51*,-7,86*
Cc1ccc(C(=O)COC(=O)CNS(=O)(=O)c2ccccc2)cc1[N+](=O)[O-],18,-16,-3,80*,48*,0,86*
Cc1ccc(S(=O)(=O)N2CCCN(C(=O)c3cc4ccccc4[nH]3)CC2)cc1,-2,-3,2,13,-6,8,x
COc1cc(C(=O)N/N=C(\c2ccccc2)c2ccccn2)cc(OC)c1OC,63*,0,-13,90*,43*,-6,73*
CCCNC(=O)c1ccccc1SCc1c(C)noc1C,4,-3,-1,-1,9,3,x
Cn1cccc1C(=O)OCC(=O)N1CCc2ccccc2C1,-3,x,-1,x,x,-12,x
CCN1CCN(c2cc(C)c3cc(NC(=O)Cc4ccccc4OC)ccc3n2)CC1,-3,-9,-1,-1,48*,0,13
SMILES,CXCR6 block,APJ ag,PKA-R2B activ,CCR6 antagonist,APJ antag,PKA-R1A act,APJ antag confirm
CC(C)OCCCn1c(=N)c(S(=O)(=O)c2ccccc2)cc2c(=O)n3ccccc3nc21,10,-4,0,1,43*,-5,-14
CCOC(=O)c1cnc2c(cnn2C)c1NCCC(O)C(F)(F)F (stereo not given),4,0,-3,9,48*,0,33
Cc1ccc(S(=O)(=O)Nc2cccc3ncccc23)cc1,3,-4,1,5,-17,-8,x
O=[N+]([O-])c1cnc2ccccc2c1,-24,5,-4,3,-52,-11,x
COc1cccc(C(=O)NC(=S)Nc2ccc([N+](=O)[O-])cc2C)c1,16,-6,-3,49,39,-3,x
COc1ccc(/C=C/C(=O)NCC2COc3ccccc3O2)c(OC)c1 (stereo not given),-3,-1,7,19,-2,-7,x
Cc1cc(O)ccc1C1(c2ccc(O)cc2C)OC(=O)c2ccccc21,5,2,-23,28,5,-21,x
C=C1C(=O)CC2=C1[C@](Cc1ccc(F)cc1)(C(=O)OC)N(C(=O)c1ccccc1)C2,5,x,x,x,x,x,x
COc1cccc2cc(C(=O)C3=C(O)C(=O)N(CCN4CCOCC4)C3c3cccs3)oc12 (stereo not given),4,-12,4,13,56*,-6,12
CSc1ccccc1C(=O)NC1CCCCCC1,-4,-3,-2,-12,46*,-5,24
CCc1nc2ccc(C(=O)NCc3cccs3)cn2c1N(CC)Cc1cccc(Br)c1,16,x,x,x,x,x,x
CCOc1ccc(N(CC(=O)NCCSc2ccccn2)S(=O)(=O)c2ccc(Cl)cc2)cc1,16,0,-7,11,4,-4,x
CC(C)(C)n1nnnc1C(c1cccnc1)N1CCN(c2cccc(C(F)(F)F)c2)CC1 (stereo not given),6,-3,-5,-3,-7,3,x
